Test results from ChEMBL document CHEMBL4014306, “Pyrazolopyrimidines as Potent Stimulators for Transient Receptor Potential Canonical 3/6/7 Channels” (J Med Chem, 2017).
Activity calls are given as the source filed them. The calls are words filed in the database; no cut-off is given here.

Experiments:
Format in all cases: cell-based
[1] = molecular target: T1, Short transient receptor potential channel 6 (Mus musculus, UniProt Q61143); test: Agonist activity at mouse TRPC6 expressed in HEK293 cells co-expressing Gq11-PLCbeta fused M5 receptor assessed as peak current changes at +80 mV by whole cell patch-clamp method
T1 sequence (Q61143 whole entry): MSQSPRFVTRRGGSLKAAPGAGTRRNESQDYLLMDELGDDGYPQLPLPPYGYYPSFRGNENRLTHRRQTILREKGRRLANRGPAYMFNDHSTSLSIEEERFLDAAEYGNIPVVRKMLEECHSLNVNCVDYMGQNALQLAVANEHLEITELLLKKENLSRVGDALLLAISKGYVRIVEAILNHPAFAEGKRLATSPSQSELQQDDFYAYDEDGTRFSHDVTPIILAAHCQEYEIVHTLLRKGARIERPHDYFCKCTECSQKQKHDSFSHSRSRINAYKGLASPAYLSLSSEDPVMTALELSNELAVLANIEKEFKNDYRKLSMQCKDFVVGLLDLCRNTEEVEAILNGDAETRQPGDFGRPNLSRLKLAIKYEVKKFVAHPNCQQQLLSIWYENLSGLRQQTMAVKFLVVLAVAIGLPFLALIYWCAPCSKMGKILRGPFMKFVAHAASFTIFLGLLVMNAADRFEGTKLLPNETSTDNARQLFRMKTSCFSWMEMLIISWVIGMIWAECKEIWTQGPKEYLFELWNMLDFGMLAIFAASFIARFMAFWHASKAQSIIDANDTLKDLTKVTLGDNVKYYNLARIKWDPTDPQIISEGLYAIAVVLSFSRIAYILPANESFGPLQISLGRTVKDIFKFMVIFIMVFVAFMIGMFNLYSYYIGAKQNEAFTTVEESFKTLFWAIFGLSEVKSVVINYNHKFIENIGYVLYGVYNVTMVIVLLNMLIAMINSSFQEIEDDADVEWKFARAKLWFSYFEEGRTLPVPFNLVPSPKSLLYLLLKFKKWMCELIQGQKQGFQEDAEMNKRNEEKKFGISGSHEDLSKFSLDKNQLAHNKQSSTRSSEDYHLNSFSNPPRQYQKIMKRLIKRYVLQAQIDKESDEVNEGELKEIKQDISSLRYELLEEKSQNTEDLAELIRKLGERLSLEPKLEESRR
In short: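 Whole-cell patch clamp of TRPC6/M5 HEK293 cells. Pipette solution: 110 CsCl, 10 BAPTA, 4.77 CaCl2 (400 nM free Ca2+), pH 7.2. Bath at 0.1 mM Ca2+, pH 7.4. Ramps from +100 to −100 mV (100 ms) every 1 s from a 0 mV holding potential. Concentrations of 0.1–100 μM applied consecutively by perfusion. EC50 from currents at +80 mV.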

[2] = molecular target: T2, Short transient receptor potential channel 4 (Mus musculus) (UniProt Q9QUQ5); test: Agonist activity at mouse TRPC4beta expressed in HEK293 cells co-expressing MOR assessed as induction of membrane depolarization at 33 uM measured for 2.5 mins by FLIPR membrane potential dye-based fluorescence assay
T2 sequence (whole entry): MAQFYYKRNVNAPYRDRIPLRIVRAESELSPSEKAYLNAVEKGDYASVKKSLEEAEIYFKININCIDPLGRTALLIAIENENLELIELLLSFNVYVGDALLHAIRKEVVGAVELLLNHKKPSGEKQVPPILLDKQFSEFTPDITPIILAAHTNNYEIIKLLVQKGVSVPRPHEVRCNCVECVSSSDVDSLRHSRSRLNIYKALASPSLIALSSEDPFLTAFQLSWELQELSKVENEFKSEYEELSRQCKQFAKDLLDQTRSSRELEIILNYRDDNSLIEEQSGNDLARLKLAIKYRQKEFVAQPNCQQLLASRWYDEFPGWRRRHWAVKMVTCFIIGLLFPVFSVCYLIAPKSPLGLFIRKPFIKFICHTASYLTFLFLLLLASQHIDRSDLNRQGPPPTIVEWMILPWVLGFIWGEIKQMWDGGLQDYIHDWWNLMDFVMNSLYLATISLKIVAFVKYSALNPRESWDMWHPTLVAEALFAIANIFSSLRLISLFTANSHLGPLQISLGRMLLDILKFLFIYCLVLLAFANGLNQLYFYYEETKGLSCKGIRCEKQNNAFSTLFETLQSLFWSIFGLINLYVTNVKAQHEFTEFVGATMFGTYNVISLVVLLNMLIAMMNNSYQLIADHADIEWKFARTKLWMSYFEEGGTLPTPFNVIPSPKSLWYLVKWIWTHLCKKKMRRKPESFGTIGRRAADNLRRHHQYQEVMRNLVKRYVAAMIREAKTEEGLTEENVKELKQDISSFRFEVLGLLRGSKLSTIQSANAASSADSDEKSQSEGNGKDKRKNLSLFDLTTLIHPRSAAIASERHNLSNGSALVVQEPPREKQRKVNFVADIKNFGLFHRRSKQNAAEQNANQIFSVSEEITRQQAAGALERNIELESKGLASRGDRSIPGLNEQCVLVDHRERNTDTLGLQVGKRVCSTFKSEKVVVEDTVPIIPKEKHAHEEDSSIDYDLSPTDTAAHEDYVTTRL

[3] = molecular target: Transient receptor potential cation channel subfamily A member 1 (Homo sapiens) (UniProt O75762); test: Agonist activity at human TRPA1 expressed in HEK293 cells assessed as increase in intracellular calcium level at 33 uM measured for 2.5 mins by Fluo-8-AM dye based fluorescence assay
Transient receptor potential cation channel subfamily A member 1 (Homo sapiens), sequence (O75762 whole entry): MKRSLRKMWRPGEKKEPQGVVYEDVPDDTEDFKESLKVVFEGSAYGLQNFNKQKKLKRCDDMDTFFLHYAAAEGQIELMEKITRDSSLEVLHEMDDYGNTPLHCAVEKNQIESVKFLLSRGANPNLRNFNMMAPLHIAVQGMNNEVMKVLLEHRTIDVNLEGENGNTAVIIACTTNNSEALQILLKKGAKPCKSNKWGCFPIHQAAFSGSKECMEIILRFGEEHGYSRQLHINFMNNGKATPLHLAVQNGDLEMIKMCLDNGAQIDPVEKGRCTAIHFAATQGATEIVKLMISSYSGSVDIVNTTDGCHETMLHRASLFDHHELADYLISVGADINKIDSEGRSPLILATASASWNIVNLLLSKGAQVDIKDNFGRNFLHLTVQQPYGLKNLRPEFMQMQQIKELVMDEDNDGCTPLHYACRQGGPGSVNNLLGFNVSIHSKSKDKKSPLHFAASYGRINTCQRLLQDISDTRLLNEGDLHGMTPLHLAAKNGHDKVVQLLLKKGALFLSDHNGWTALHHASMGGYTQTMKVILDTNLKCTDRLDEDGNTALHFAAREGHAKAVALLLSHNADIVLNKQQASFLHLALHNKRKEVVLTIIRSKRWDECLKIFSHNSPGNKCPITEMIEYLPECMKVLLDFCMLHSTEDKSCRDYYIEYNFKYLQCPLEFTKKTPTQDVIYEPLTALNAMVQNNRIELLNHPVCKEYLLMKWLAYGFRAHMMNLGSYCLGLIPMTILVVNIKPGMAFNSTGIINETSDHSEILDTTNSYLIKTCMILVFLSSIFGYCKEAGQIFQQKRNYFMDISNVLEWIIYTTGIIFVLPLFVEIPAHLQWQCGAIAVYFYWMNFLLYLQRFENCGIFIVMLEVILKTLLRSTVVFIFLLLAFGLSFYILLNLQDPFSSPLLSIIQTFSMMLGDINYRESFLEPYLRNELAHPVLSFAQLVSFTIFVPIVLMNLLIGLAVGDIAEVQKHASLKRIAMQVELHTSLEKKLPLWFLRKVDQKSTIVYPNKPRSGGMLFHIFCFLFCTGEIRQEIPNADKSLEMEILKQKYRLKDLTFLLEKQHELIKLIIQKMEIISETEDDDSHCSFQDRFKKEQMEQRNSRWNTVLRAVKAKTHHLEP

Row | EC50 [1] [µM] | Activity [2] | Activity [3] | SMILES
1 | 2.05 | inactive | inactive | Cc1nn2c(O)cc(C3CCN(C(=O)OCc4ccccc4)CC3)nc2c1-c1ccc(Cl)cc1
2 | 0.89 | inactive | inactive | CCOC(=O)N1CCC(c2cc(O)n3nc(C)c(-c4ccc(C(F)(F)F)cc4)c3n2)CC1
3 | 3.24 | inactive | inactive | Cc1nn2c(O)cc(C3CCN(C(=O)OCc4ccccc4)CC3)nc2c1-c1ccc(F)cc1

Row | SMILES | EC50 [1] [µM] | Activity [2] | Activity [3]
4 | CCOC(=O)N1CCC(c2cc(O)n3nc(C)c(-c4ccc(F)cc4)c3n2)CC1 | 2.5 to 6.28 | inactive | inactive
